Data set [1] concerns CREB-binding protein/Histone acetyltransferase p300/Cellular tumor antigen p53 (Homo sapiens), P04637+Q09472+Q92793 [Y220C]. Put plainly: AceTAC activity at p53Y220C mutant in human NUGC-3 cells expressing p300/CBP assessed as increase in p53 acetylation at lysine 382 residue incubated for 24 hrs by western blot analysis. It is filed as cell-based. The following applies: dose 1-10 µM. Summed up: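 BxPC3 or NUGC-3 cells, which express p53Y220C endogenously, were treated with DMSO or compound at 1, 3 or 10 μM for 24 h. Lysates were Western blotted for p53 and p53K382ac, with vinculin as loading control. Representative of two independent experiments.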
In general terms: Immunoblotting shows a protein as a band on a membrane.

For data set [2] the test system is unchanged. Put plainly: Induction of interaction between FLAG-tagged p53Y220C mutant (unknown origin) and p300/CBP expressed in human NCI-H1299 cells at 10 uM pretreated for 2 hrs with p53Y220C mutant binder, PK9328 followed by incubation with compound for 18 hrs by co-immunoprecipitation analysis. It is filed as cell-based. Summed up:
(§1)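 NCI-H1299 (p53Y220C) cells were pretreated for 2 h with a 10 μM p53Y220C binder or a 10 μM p300 binder, then given compound at 3 μM for 18 h. p53-FLAG pull-down was followed by Western blot analysis.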

In data set [3] the test system is NCI-H1299. Put plainly: Antiproliferative activity against p53-null human NCI-H1299 cells assessed as reduction in cell viability at 0.47 to 15 uM incubated for 3 days by WST-8 assay. It counts as functional, cell-based. The following applies: dose 0.47-15 µM, time 3.0 day. Summed up:
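p53-null NCI-H1299 cells were exposed to compound across the concentration series for 72 h before the viability read-out. Data are mean ± SD from three independent experiments.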
(Tetrazolium dyes change colour on reduction, which living cells bring about.)

The test system of data set [4] is U2OS. In words: Cytotoxicity against human U2OS cells harboring wild type p53 assessed as inhibition of cell growth incubated for 72 hrs by WST-8 assay. It is filed as toxicity, cell-based. Summed up: (§2)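 U2OS (WT p53) or normal prostate PNT2 cells were treated for 72 h at the indicated concentrations. Viability is mean ± SD of technical triplicates from two biological experiments.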

In data set [5] the test system is NCI-H1299. Put plainly: Antiproliferative activity against human NCI-H1299 cells expressing p53Y220C mutant and transfected with p300 siRNA assessed as reduction in cell viability at 0.47 to 15 uM incubated for 3 days by WST-8 assay. It counts as functional, cell-based. The following applies: dose 0.47-15 µM, time 3.0 day. Summed up:
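NCI-H1299 p53Y220C cells were first transfected with p300 siRNA for 72 h, then exposed to compound across the concentration series for 72 h. Viability is mean ± SD from three independent experiments.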

Data set [6] concerns NUGC-3. In words: Antiproliferative activity against human NUGC-3 cells harboring p53Y220C mutant assessed as inhibition of cell growth incubated for 72 hrs by WST-8 assay. It counts as functional. Summed up: (§3)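 BxPC3 or NUGC-3 cells were treated with DMSO or compound over a concentration range for 72 h before the viability read-out. Values are mean ± SD of technical triplicates from three biological experiments.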

Data set [7] can be described thus: Plasma concentration in Swiss albino mouse at 50 mg/kg, ip measured after 8 hrs by LC-MS/MS analysis. It counts as ADME, organism-based. Summed up: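 Swiss albino mice received a single 50 mg/kg intraperitoneal injection. Plasma levels were followed over 8 h. Each point is the mean ± SEM of three mice.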
For data set [8], the system named is CREB-binding protein/Histone acetyltransferase p300/Cellular tumor antigen p53 (Homo sapiens), P04637+Q09472+Q92793 [Y220C]. Put plainly: AceTAC activity at FLAG-tagged p53Y220C mutant (unknown origin) expressed in human NCI-H1299 cells expressing p300/CBP assessed as BAX mRNA expression at 3 uM incubated for 24 hrs by RT-PCR analysis. It counts as cell-based. Summed up:
(§4)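 NCI-H1299 p53Y220C cells were treated with DMSO or compound at 3 μM for 24 h. mRNA of p53-target genes was measured by RT-qPCR, normalised to GAPDH and expressed relative to DMSO control. Values are mean ± SD of three independent experiments.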

Data set [9] shares this test system. In words: AceTAC activity at FLAG-tagged p53Y220C mutant (unknown origin) expressed in human NCI-H1299 cells expressing p300/CBP and transfected with control siRNA assessed as increase in p53 acetylation at lysine 382 residue at 1 to 10 uM incubated for 24 hrs by western blot analysis. The note with it: dose 1-10 µM. It counts as cell-based. Summed up: (§5)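 NCI-H1299 cells stably expressing p53Y220C were given control or p300 siRNA, then treated at 0, 1 or 10 μM for 24 h. Lysates were Western blotted for p53 and p53K382ac. The acetylation level was normalised to vinculin and quantified from two independent experiments.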

Data set [10] shares this test system. In words: AceTAC activity at FLAG-tagged p53Y220C mutant (unknown origin) expressed in human NCI-H1299 cells expressing p300/CBP assessed as increase in p53 acetylation at lysine 382 residue at 10 uM pretreated for 2 hrs with p53Y220C mutant binder, PK9328 followed by incubation with compound for 18 hrs by western blot analysis. It is filed as cell-based.
For data set [11] the test system is unchanged. Put plainly: AceTAC activity at FLAG-tagged p53Y220C mutant (unknown origin) expressed in human NCI-H1299 cells expressing p300/CBP assessed as increase in p53 acetylation at lysine 382 residue at 10 uM pretreated for 2 hrs with p300/CBP bromodomain binder, 4-(2-(5-(3,5-dimethylisoxazol-4-yl)-2-(3-fluoro-4-methoxyphenethyl)-1H-benzo[d]imidazol-1-yl)ethyl)morpholine followed by incubation with compound for 18 hrs by western blot analysis. It is filed as cell-based.

Data set [12] relates to PNT2. Put plainly: Cytotoxicity against human PNT2 cells assessed as inhibition of cell growth incubated for 72 hrs by WST-8 assay. It is filed as toxicity, cell-based. The note with it: pnt2, 72 h. Summed up: as §2
For data set [13], the system named is CREB-binding protein/Histone acetyltransferase p300/Cellular tumor antigen p53 (Homo sapiens), P04637+Q09472+Q92793 [Y220C]. In words: Induction of interaction between FLAG-tagged p53Y220C mutant (unknown origin) and p300/CBP expressed in human NCI-H1299 cells at 10 uM pretreated for 2 hrs with p300/CBP bromodomain binder, 4-(2-(5-(3,5-dimethylisoxazol-4-yl)-2-(3-fluoro-4-methoxyphenethyl)-1H-benzo[d]imidazol-1-yl)ethyl)morpholine followed by incubation with compound for 18 hrs by co-immunoprecipitation analysis. It is filed as cell-based. Summed up:
as §1

Data set [14] has as its system BXPC-3. In words: Antiproliferative activity against human BXPC-3 cells harboring p53Y220C mutant assessed as inhibition of cell growth incubated for 72 hrs by WST-8 assay. It counts as functional. Summed up: as §3
Data set [15] concerns CREB-binding protein/Histone acetyltransferase p300/Cellular tumor antigen p53 (Homo sapiens), P04637+Q09472+Q92793 [Y220C]. In words: AceTAC activity at FLAG-tagged p53Y220C mutant (unknown origin) expressed in human NCI-H1299 cells expressing p300/CBP and transfected with p300 siRNA assessed as increase in p53 acetylation at lysine 382 residue at 1 to 10 uM incubated for 24 hrs by western blot analysis. It is filed as cell-based. The note with it: dose 1-10 µM. Summed up: as §5

The nature of data set [16]: Toxicity in Swiss albino mouse assessed as tolerability at 50 mg/kg, ip measured for 8 hrs. It is filed as organism-based. The following applies: in vivo.
Data set [17] concerns CREB-binding protein/Histone acetyltransferase p300/Cellular tumor antigen p53 (Homo sapiens), P04637+Q09472+Q92793 [Y220C]. Put plainly: AceTAC activity at FLAG-tagged p53Y220C mutant (unknown origin) expressed in human NCI-H1299 cells expressing p300/CBP assessed as upregulation of GADD45A mRNA expression at 3 uM incubated for 24 hrs by RT-PCR analysis. It is filed as cell-based. Summed up: as §4

The test system is the same in data set [18]. Put plainly: AceTAC activity at FLAG-tagged p53Y220C mutant (unknown origin) expressed in human NCI-H1299 cells expressing p300/CBP assessed as increase in p53 acetylation at lysine 382 residue at 3 uM incubated for 24 hrs by western blot analysis. It is filed as cell-based. Summed up:
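NCI-H1299 (p53Y220C) cells were treated at 0.1–10 μM (0.1, 0.3, 1, 3 or 10 μM) for 24 h. Lysates were Western blotted for p53 and p53K382ac, with vinculin as loading control. p53K382ac was normalised to total p53Y220C and quantified from two or three independent experiments.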

Active and inactive are the calls of the source. The calls are words filed in the database; no cut-off is given here. A value given as a limit tells only on which side of the number the result lay.

The GI50 is the concentration that inhibits growth by half. For `CCn1c2ccc(CNCCOCCOCCOCCC(=O)NCCOc3ccc(CCc4nc5cc(-c6c(C)noc6C)ccc5n4CCN4CCOCC4)cc3F)cc2c2ccc(-c3cc(C)cs3)cc21`, the Activity entry was “Dose-Dependent Effect” in [1] and “Non-Toxic” in [16]. In addition, the result in data set [2], in [3], in [5], in data set [8], in [10] and in data set [11] was inactive. Further, the outcome in [13] and in data set [15] was inactive. For the same compound, the GI50 in data set [4] was greater than 10000 nM; in data set [6], 1830 nM; in data set [12], greater than 10000 nM; in data set [14] it was 2160 nM. The compound further showed a concentration at 8 h in [7] greater than 400 nM. The outcome in data set [9], in data set [17] and in [18] was Active.

(Values after ChEMBL document CHEMBL5614410, “Design, Synthesis, and Evaluation of p53Y220C Acetylation Targeting Chimeras (AceTACs)” (J Med Chem, 2024).)
